# In ChEMBL document CHEMBL1142970, “Inhibition of secreted phospholipase A2. 4-glycerol derivatives of 4,5-dihydro-3-(4-tetradecyloxybenzyl)-1,2,4-4H-oxadiazol-5-one with broad activities” (J Med Chem, 2007):
# What was measured:
# [1] = biological target: T1, Phospholipase A2, membrane associated (Homo sapiens, UniProt P14555); assay: Inhibition of human group IIA PLA2 by fluorimetric assay
# T1 sequence (P14555 whole entry): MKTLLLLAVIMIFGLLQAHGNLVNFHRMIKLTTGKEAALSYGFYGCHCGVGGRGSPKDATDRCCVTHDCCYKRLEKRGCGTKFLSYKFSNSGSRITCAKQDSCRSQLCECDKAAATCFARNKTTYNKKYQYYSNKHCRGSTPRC
# In short: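 Fluorimetric (Radvanyi method): 1 ng synthetic hGIIA sPLA2 in 1 mL of 50 mM Tris-HCl pH 7.5, 100 mM NaCl, 1 mM EGTA, 0.1% fatty acid-free BSA, 2 µM β-pyC-10-PG. Inhibitor added in ethanol or DMSO after BSA. Reaction started with 10 mM CaCl2 (final), fluorescence rise followed 2 min.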
# [2] = biological target: Phospholipase A2, major isoenzyme (Sus scrofa, UniProt P00592); assay: Inhibition of pig group IB PLA2 by fluorimetric assay
# In short: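 Porcine pancreatic sPLA2, 60 ng per 1 mL, in 50 mM Tris-HCl pH 7.5, 100 mM NaCl, 1 mM EGTA, 0.1% fatty acid-free BSA, 2 µM pyrene substrate β-pyC-10-PG. Inhibitor in ethanol or DMSO added after BSA. Activity as µmol hydrolyzed/min/mg, giving 50%-inhibition concentration.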
# [3] = Lipophilicity, log P of the compound; format: physicochemical; conditions: octanol/water
# In short: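 log P calculated from Rekker's hydrophobic fragmental constants.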
# [4] = biological target: T2, Group 10 secretory phospholipase A2 (Homo sapiens, UniProt O15496); assay: Inhibition of human group X PLA2 in [3H]oleate-labeled Escherichia coli membrane by radiometric assay
# T2 sequence (O15496 whole entry): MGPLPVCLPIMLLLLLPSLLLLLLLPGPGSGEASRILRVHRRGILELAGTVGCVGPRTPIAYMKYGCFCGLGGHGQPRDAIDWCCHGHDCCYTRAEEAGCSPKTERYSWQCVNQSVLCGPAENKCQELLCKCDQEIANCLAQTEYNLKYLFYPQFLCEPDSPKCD
# In short: (§1)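 Incubation 30-60 min, time adjusted for linear hydrolysis. Stopped with 0.1 M EDTA pH 8.0/1% BSA, centrifuged 10 000g, supernatant counted. Enzyme-free controls subtracted. IC50 obtained after 10 µM screen.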
# [5] = biological target: Phospholipase A2 (Homo sapiens, UniProt P04054); assay: Inhibition of human group IB PLA2 in [3H]oleate-labeled Escherichia coli membrane by radiometric assay; in short: as §1
# [6] = biological target: T3, Phospholipase A2 group V (Homo sapiens, UniProt P39877); assay: Inhibition of human group V PLA2 in [3H]oleate-labeled Escherichia coli membrane by radiometric assay; in short: as §1
# T3 sequence (P39877 whole entry): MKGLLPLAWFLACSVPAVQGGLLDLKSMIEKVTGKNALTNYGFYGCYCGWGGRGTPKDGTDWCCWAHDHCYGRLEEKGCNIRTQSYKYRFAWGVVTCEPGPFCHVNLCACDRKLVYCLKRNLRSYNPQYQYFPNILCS
# [7] = biological target: T1, Phospholipase A2, membrane associated; assay: Inhibition of human group IIA PLA2 in [3H]oleate-labeled Escherichia coli membrane by radiometric assay; in short: as §1
# Phospholipase A2, major isoenzyme, sequence (P00592 whole entry): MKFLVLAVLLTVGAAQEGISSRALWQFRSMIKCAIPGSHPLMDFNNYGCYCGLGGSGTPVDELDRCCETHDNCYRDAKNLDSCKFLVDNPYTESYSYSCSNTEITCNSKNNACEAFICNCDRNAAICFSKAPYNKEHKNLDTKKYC
# Phospholipase A2, sequence (P04054 whole entry): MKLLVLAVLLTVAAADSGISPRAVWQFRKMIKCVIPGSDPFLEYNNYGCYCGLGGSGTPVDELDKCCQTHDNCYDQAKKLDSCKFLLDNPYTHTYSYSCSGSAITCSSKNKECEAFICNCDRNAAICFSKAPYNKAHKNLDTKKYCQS
Compound,IC50 [1],IC50 [2],logP [3],logP ([3]; read-out: LogP),IC50 [4],IC50 [5],IC50 [6],IC50 [7]
CCCCCCCCCCCCCCO[C@@H](COc1ccc(-c2nc(=O)o[nH]2)cc1)COC(c1ccccc1)(c1ccccc1)c1ccccc1,0.33 µM,> 50 µM,11.8,–,–,–,–,–
CCCCCCCOCC(COc1ccc(-c2noc(=O)[nH]2)cc1)OCCCCCCC (racemic),50.9 µM,> 100 µM,–,6.3,–,–,–,–
CCCCCCCCCOCC(COc1ccc(Cc2noc(=O)[nH]2)cc1)OCCCCCCCCC (racemic),2.7 µM,> 100 µM,9.18,–,–,–,–,–
CCCCCCCCCCCCCCOC(COCc1ccc(C#N)cc1)COc1ccc(Cc2nc(=O)o[nH]2)cc1 (racemic),1.1 µM,9.6 µM,–,8.94,5 µM,7.6 µM,1.73 µM,7.6 µM
CCCCCCCCCCCCCCOc1ccc(Cc2noc(=O)[nH]2)cc1,4 µM,> 100 µM,–,7.08,–,–,–,–
CCCCCCCCCCCCCCOC(COCCCCCCCCCC)COc1ccc(-c2nc(=O)o[nH]2)cc1 (stereo not drawn),0.28 µM,> 100 µM,11.5,–,1 µM,10 µM,0.55 µM,1 µM
CCCCCCCCCCCCCCOCC(COc1ccc(Cc2nc(=O)o[nH]2)cc1)Oc1ccc(Cc2nc(=O)o[nH]2)cc1 (racemic),3.1 µM,57.8 µM,–,7.64,–,–,–,–
CCCCCCCCCCCCCCOC(COCCCCC)COc1ccc(-c2noc(=O)[nH]2)cc1 (racemic),8.3 µM,> 100 µM,–,8.72,–,–,–,–
CCCCCCCCCCCCCCOC(COc1ccc(-c2noc(=O)[nH]2)cc1)COC(c1ccccc1)(c1ccccc1)c1ccccc1 (racemic),0.9 µM,> 50 µM,11.8,–,1.25 µM,5.75 µM,0.66 µM,2 µM
CCCCCCCCCCCCCCOC(CO)COc1ccc(-c2noc(=O)[nH]2)cc1 (racemic),56 µM,> 100 µM,–,6.59,–,–,–,–
CCCCCCCCCCCCCCOC(COCc1ccccc1)COc1ccc(-c2noc(=O)[nH]2)cc1 (racemic),14.8 µM,> 25 µM,–,8.48,14 µM,> 100 µM,> 100 µM,> 100 µM
CCCCCCCCCCCCCCOC(COCCCCc1ccccc1)COc1ccc(-c2noc(=O)[nH]2)cc1 (racemic),0.29 µM,2.2 µM,10,–,12 µM,15 µM,22 µM,26 µM
CCCCCCCCCCCCCCOCC(COc1ccc(-c2noc(=O)[nH]2)cc1)Oc1ccc(-c2noc(=O)[nH]2)cc1 (racemic),21 µM,63.6 µM,–,7.05,–,–,–,–
CCCCCCCCCCCCCCOC(COc1ccc(-c2nc(=O)o[nH]2)cc1)COc1ccc(-c2nc(=O)o[nH]2)cc1,47.7 µM,> 100 µM,–,7.05,–,–,–,–
CCCCCCCCCCCCCCCCCCOC(COCc1ccc(C#N)cc1)COc1ccc(Cc2noc(=O)[nH]2)cc1 (racemic),0.15 µM,36.6 µM,11,–,0.9 µM,8.7 µM,1 µM,1.15 µM
CCCCCCCCCCCCCCOC(COCc1cccc(OC)c1)COc1ccc(-c2nc(=O)o[nH]2)cc1 (racemic),2.2 µM,39 µM,–,8.56,–,–,–,–
CCCCCOC(COc1ccc(Cc2noc(=O)[nH]2)cc1)COc1ccc(Cc2noc(=O)[nH]2)cc1,30.5 µM,> 100 µM,–,2.97,–,–,–,–
CCCCCCCCCCCCCCOC(COCC)COc1ccc(-c2noc(=O)[nH]2)cc1 (racemic),29.8 µM,> 40 µM,–,7.34,–,–,–,–
CCCCCCCCCCCCCCOC(COc1ccc(Cc2nc(=O)o[nH]2)cc1)COc1ccc(Cc2nc(=O)o[nH]2)cc1,2.1 µM,39.9 µM,–,7.64,–,–,–,–
CCCCCCCOCC(COc1ccc(Cc2noc(=O)[nH]2)cc1)OCCCCCCC (racemic),11.6 µM,> 100 µM,–,7.12,–,–,–,–
O=c1nc(-c2ccc(OCC(COCCCCc3ccccc3)OCCCCc3ccccc3)cc2)[nH]o1 (racemic),76.7 µM,> 100 µM,–,6.51,–,–,–,–
CCCCCCCCCCCCCCOC(COc1ccc(-c2noc(=O)[nH]2)cc1)COC(c1ccccc1)c1ccccc1 (racemic),0.28 µM,5.6 µM,10.1,–,5.3 µM,18 µM,2 µM,5 µM
Cc1c(C(=O)C(N)=O)c2c(OCC(=O)O)cccc2n1Cc1ccccc1-c1ccccc1,–,–,–,–,4.57 µM,3.3 µM,0.27 µM,0.18 µM
